ChEMBL document CHEMBL1135197, “The synthesis and biological evaluation of a series of potent dual inhibitors of farnesyl and geranyl-Geranyl protein transferases” (Bioorg Med Chem Lett, 2002)
Where “and” joins values, the source holds several entries; their conditions need not be identical. Identical values can stand only once.

Key:
[1] = biological target: T1, Protein farnesyltransferase (Homo sapiens, UniProt P49354+P49356); test: Inhibitor of Farnesyl protein transferase (FTPase) required to reduce radiolabel [1-3H] incorporation by 50%; assay type: protein-complex assay
Method in brief: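 Purified recombinant FPTase transfers [1-3H]FPP onto a recombinant protein substrate carrying the K-ras C-terminus. IC50 is the inhibitor concentration that lowers radiolabel incorporation by 50% relative to uninhibited controls. Values are the mean of at least two determinations.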

[2] = biological target: T2, Geranylgeranyl transferase type I (Homo sapiens, UniProt P49354+P53609); test: (§1) Inhibition of [1-3H]-GGPP incorporation into biotinylated K4B-Ras peptide by geranylgeranyl transferase in the presence of 5 mM ATP; assay type: protein-complex assay
Method in brief: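 Scintillation proximity assay: GGPTase reaction of [1-3H]GGPP with a biotinylated peptide of the K4B-Ras C-terminus at several inhibitor concentrations. IC50 is the concentration cutting radiolabel incorporation by 50% relative to uninhibited controls. Values are the mean of at least two determinations.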

[3] = biological target: T1, Protein farnesyltransferase; test: The concentration required to displace 50% of a highly potent radiolabeled FPTase inhibitor; assay type: protein-complex assay
[4] = biological target: T1, Protein farnesyltransferase; test: Inhibition of Farnesyl protein transferase radiolabel [1-3H] incorporation; assay type: protein-complex assay
[5] = biological target: T1, Protein farnesyltransferase; test: Displacement of radiolabeled farnesyl transferase inhibitor; assay type: protein-complex assay
[6] = biological target: T2, Geranylgeranyl transferase type I; test: Inhibition of geranylgeranylation of C-terminal CAAX sequence of Rap 1a in PSN-1 cells; assay type: functional, cell-based
Method in brief: (§2)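 PSN-1 cells; the read-out is inhibition of geranylgeranylation at the C-terminal CAAX sequence of Rap 1a, reported as EC50. Values are the mean of at least two determinations.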

[7] = biological target: T2, Geranylgeranyl transferase type I; test: as §1; assay type: protein-complex assay; remark: listed apart in the source
Method in brief: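 Scintillation proximity assay: GGPTase reaction of [1-3H]GGPP with a biotinylated peptide of the K4B-Ras C-terminus at several inhibitor concentrations. Values are the mean of at least two determinations.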

[8] = biological target: T2, Geranylgeranyl transferase type I; test: Inhibition of geranylgeranylation of the C-terminal CAAX sequence of Rap 1a in PSN-1 cells; assay type: functional, cell-based; method in brief: as §2

Structure (SMILES) | IC50 [1] | IC50 [2] | IC50 [3] | IC50 [4] | IC50 [5] | EC50 [6] | IC50 [7] | EC50 [8]
CCOc1ccccc1COC(=O)N1CCN(Cc2cnc(C)n2Cc2ccc(C#N)cc2)CC1 | 1.5 nM | 80 nM | 1.13 nM | – | – | – | – | –
Cc1ncc(CN2CCN(C(=O)OCc3ccccc3OC(F)(F)F)CC2)n1Cc1ccc(C#N)cc1 | – | – | – | 0.33 nM | 0.34 nM | 660 nM | 53 nM | –
CS(=O)(=O)c1ccccc1COC(=O)N1CCN(Cc2cncn2Cc2ccc(C#N)cc2)CC1 | 99 nM | 18 nM | – | – | – | – | – | –
N#Cc1ccc(Cn2cncc2CN2CCN(C(=O)OCc3cccc4c3OCO4)CC2)cc1 | 15.5 nM | 19.8 nM | 10.9 nM | – | – | – | – | –
CCOc1ncccc1COC(=O)N1CCN(Cc2cncn2Cc2ccc(C#N)cc2)CC1 | 5 nM | 8.7 nM | 8.67 nM | – | – | – | – | –
N#Cc1ccc(Cn2cncc2CN2CCN(C(=O)OCc3ccccc3CC(F)(F)F)CC2)cc1 | 2.5 nM | 4.82 nM | 0.85 nM | – | – | – | – | 50 nM
COCc1ccccc1COC(=O)N1CCN(Cc2cncn2Cc2ccc(C#N)cc2)CC1 | 6.1 nM | 0.32 nM | 9.1 nM | – | – | – | – | –
CCOc1ccccc1COC(=O)N1CCN(Cc2cncn2Cc2ccc(C#N)cc2)CC1 | 1.6 nM | 0.32 nM | 4.52 nM | – | – | – | – | 71 nM
Cc1ncc(CN2CCN(C(=O)OCc3ccccc3)CC2)n1Cc1ccc(C#N)cc1 | 19 nM | 789 nM | – | – | – | – | – | –
N#Cc1ccc(Cn2cncc2CN2CCN(C(=O)OCc3ccccc3OC(F)(F)F)CC2)cc1 | 0.36 nM | 0.16 nM | 2.2 nM | – | – | – | – | 18 nM
COCc1ccccc1COC(=O)N1CCN(Cc2cnc(C)n2Cc2ccc(C#N)cc2)CC1 | – | – | – | 17 nM | 3.17 nM | 680 nM | 178 nM | –

More lines, now with the values ahead:

IC50 [1] | IC50 [2] | IC50 [3] | IC50 [4] | IC50 [5] | EC50 [6] | IC50 [7] | EC50 [8] | Structure (SMILES)
6.8 nM | 0.68 nM | 7.95 nM | – | – | – | – | – | N#Cc1ccc(Cn2cncc2CN2CCN(C(=O)OCc3ccccc3Cl)CC2)cc1
102 nM | 121 nM | – | – | – | – | – | – | N#Cc1ccc(Cn2cncc2CN2CCN(C(=O)OCc3ccc4c(c3)OCO4)CC2)cc1
34 nM | 76 nM | 166 nM | – | – | – | – | – | Cc1cccc(COC(=O)N2CCN(Cc3cncn3Cc3ccc(C#N)cc3)CC2)c1
3.1 nM | 0.84 nM | 4 nM and 27 nM | – | – | – | – | – | COc1ccccc1COC(=O)N1CCN(Cc2cncn2Cc2ccc(C#N)cc2)CC1
6.4 nM | – | 62.9 nM | – | – | – | 9.1 nM | – | Cc1ccccc1COC(=O)N1CCN(Cc2cncn2Cc2ccc(C#N)cc2)CC1
18 nM | 48 nM | 13 nM | – | – | – | – | – | COc1ncccc1COC(=O)N1CCN(Cc2cncn2Cc2ccc(C#N)cc2)CC1
13.4 nM | 74 nM | 12.1 nM | – | – | – | – | – | N#Cc1ccc(Cn2cncc2CN2CCN(C(=O)OCc3cccc(OC(F)(F)F)c3)CC2)cc1
